Results from ChEMBL document CHEMBL4190234, “Design, synthesis and anticancer activity of new monastrol analogues bearing 1,3,4-oxadiazole moiety” (Eur J Med Chem, 2017).

Tests used:
Type in all cases: functional
OVCAR-3 = experiment: Growth inhibition of human OVCAR3 cells at 10 uM incubated for 48 hrs by sulforhodamine B assay relative to control; conditions: OVCAR-3, 48 h, read-out: GI
Summary of the method: (§1)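 Single-dose screen at 10 μM final: cells in RPMI 1640, 5% FBS, 2 mM L-glutamine, plated 5,000–40,000/well, preincubated 24 h at 37°C, 5% CO2; drug 48 h; adherent cells fixed with 10% TCA, suspension cells with 16% TCA; SRB stain, absorbance 515 nm; percentage growth versus untreated control, with time-zero plates.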

PC-3 = experiment: Growth inhibition of human PC3 cells at 10 uM incubated for 48 hrs by sulforhodamine B assay relative to control; conditions: PC-3, 48 h, read-out: GI; summary of the method: as §1
A498 = experiment: Growth inhibition of human A498 cells at 10 uM incubated for 48 hrs by sulforhodamine B assay relative to control; conditions: A498, 48 h, read-out: GI; summary of the method: as §1
SW-620 = experiment: Growth inhibition of human SW620 cells at 10 uM incubated for 48 hrs by sulforhodamine B assay relative to control; conditions: SW-620, 48 h, read-out: GI
Summary of the method: (§2)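 NCI single-dose screen: cells grown in RPMI 1640 with 5% FBS and 2 mM L-glutamine, plated at 5,000–40,000 cells/well and preincubated 24 h at 37 °C, 5% CO2. Compounds taken from DMSO stock and tested at final 10 µM for 48 h. Cells fixed with TCA, stained with 0.4% SRB, absorbance read at 515 nm. Percentage growth calculated against untreated controls; controls held DMSO at the same dilution.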

HCC 2998 = experiment: Growth inhibition of human HCC2998 cells at 10 uM incubated for 48 hrs by sulforhodamine B assay relative to control; conditions: HCC 2998, 48 h, read-out: GI; summary of the method: as §1
KM12 = experiment: Growth inhibition of human KM12 cells at 10 uM incubated for 48 hrs by sulforhodamine B assay relative to control; conditions: KM12, 48 h, read-out: GI; summary of the method: as §1
RXF 393 = experiment: Growth inhibition of human RXF393 cells at 10 uM incubated for 48 hrs by sulforhodamine B assay relative to control; conditions: RXF 393, 48 h, read-out: GI; summary of the method: as §1
SK-MEL-5 = experiment: Growth inhibition of human SK-MEL-5 cells at 10 uM incubated for 48 hrs by sulforhodamine B assay relative to control; conditions: SK-MEL-5, 48 h, read-out: GI; summary of the method: as §2
K562 = experiment: Growth inhibition of human K562 cells at 10 uM incubated for 48 hrs by sulforhodamine B assay relative to control; conditions: K562, 48 h, read-out: GI; summary of the method: as §1
OVCAR-5 = experiment: Growth inhibition of human OVCAR5 cells at 10 uM incubated for 48 hrs by sulforhodamine B assay relative to control; conditions: OVCAR-5, 48 h, read-out: GI; summary of the method: as §1
SN12C = experiment: Growth inhibition of human SN12C cells at 10 uM incubated for 48 hrs by sulforhodamine B assay relative to control; conditions: read-out: GI; summary of the method: as §2
NCI-H322M = experiment: Growth inhibition of human NCI-H322M cells at 10 uM incubated for 48 hrs by sulforhodamine B assay relative to control; conditions: read-out: GI; summary of the method: as §1
NCI-H460 = experiment: Growth inhibition of human NCI-H460 cells at 10 uM incubated for 48 hrs by sulforhodamine B assay relative to control; conditions: NCI-H460, 48 h, read-out: GI; summary of the method: as §1
NCI-H226 = experiment: Growth inhibition of human NCI-H226 cells at 10 uM incubated for 48 hrs by sulforhodamine B assay relative to control; conditions: NCI-H226, 48 h, read-out: GI; summary of the method: as §1
M14 = experiment: Growth inhibition of human M14 cells at 10 uM incubated for 48 hrs by sulforhodamine B assay relative to control; conditions: M14, 48 h, read-out: GI; summary of the method: as §1
U-251 = experiment: Growth inhibition of human U251 cells at 10 uM incubated for 48 hrs by sulforhodamine B assay relative to control; conditions: U-251, 48 h, read-out: GI; summary of the method: as §2
MDA-MB-231 = experiment: Growth inhibition of human MDA-MB-231 cells at 10 uM incubated for 48 hrs by sulforhodamine B assay relative to control; conditions: MDA-MB-231, 48 h, read-out: GI; summary of the method: as §1
HOP-92 = experiment: Growth inhibition of human HOP92 cells at 10 uM incubated for 48 hrs by sulforhodamine B assay relative to control; conditions: HOP-92, 48 h, read-out: GI; summary of the method: as §1
Malme-3M = experiment: Growth inhibition of human MALME-3M cells at 10 uM incubated for 48 hrs by sulforhodamine B assay relative to control; conditions: read-out: GI; summary of the method: as §1
UACC-62 = experiment: Growth inhibition of human UACC62 cells at 10 uM incubated for 48 hrs by sulforhodamine B assay relative to control; conditions: UACC-62, 48 h, read-out: GI; summary of the method: as §2
COLO 205 = experiment: Growth inhibition of human COLO205 cells at 10 uM incubated for 48 hrs by sulforhodamine B assay relative to control; conditions: COLO 205, 48 h, read-out: GI; summary of the method: as §1
BT-549 = experiment: Growth inhibition of human BT549 cells at 10 uM incubated for 48 hrs by sulforhodamine B assay relative to control; conditions: BT-549, 48 h, read-out: GI; summary of the method: as §1
T47D = experiment: Growth inhibition of human T47D cells at 10 uM incubated for 48 hrs by sulforhodamine B assay relative to control; conditions: read-out: GI; summary of the method: as §2
EKVX = experiment: Growth inhibition of human EKVX cells at 10 uM incubated for 48 hrs by sulforhodamine B assay relative to control; conditions: read-out: GI; summary of the method: as §1
SK-OV-3 = experiment: Growth inhibition of human SKOV3 cells at 10 uM incubated for 48 hrs by sulforhodamine B assay relative to control; conditions: SK-OV-3, 48 h, read-out: GI; summary of the method: as §2
SK-MEL-28 = experiment: Growth inhibition of human SK-MEL-28 cells at 10 uM incubated for 48 hrs by sulforhodamine B assay relative to control; conditions: SK-MEL-28, 48 h, read-out: GI; summary of the method: as §2
SF-268 = experiment: Growth inhibition of human SF268 cells at 10 uM incubated for 48 hrs by sulforhodamine B assay relative to control; conditions: SF-268, 48 h, read-out: GI; summary of the method: as §2
SF-295 = experiment: Growth inhibition of human SF295 cells at 10 uM incubated for 48 hrs by sulforhodamine B assay relative to control; conditions: SF-295, 48 h, read-out: GI; summary of the method: as §2
MCF7 = experiment: Growth inhibition of human MCF7 cells at 10 uM incubated for 48 hrs by sulforhodamine B assay relative to control; conditions: MCF7, 48 h, read-out: GI; summary of the method: as §1
OVCAR-4 = experiment: Growth inhibition of human OVCAR4 cells at 10 uM incubated for 48 hrs by sulforhodamine B assay relative to control; conditions: OVCAR-4, 48 h, read-out: GI; summary of the method: as §1
NCI-H23 = experiment: Growth inhibition of human NCI-H23 cells at 10 uM incubated for 48 hrs by sulforhodamine B assay relative to control; conditions: NCI-H23, 48 h, read-out: GI; summary of the method: as §1
HOP-62 = experiment: Growth inhibition of human HOP62 cells at 10 uM incubated for 48 hrs by sulforhodamine B assay relative to control; conditions: HOP-62, 48 h, read-out: GI; summary of the method: as §1

Row | Structure (SMILES) | inhibition of growth at 10 µM (OVCAR-3) [%] | inhibition of growth at 10 µM (PC-3) [%] | inhibition of growth at 10 µM (A498) [%] | inhibition of growth at 10 µM (SW-620) [%] | inhibition of growth at 10 µM (HCC 2998) [%] | inhibition of growth at 10 µM (KM12) [%] | inhibition of growth at 10 µM (RXF 393) [%] | inhibition of growth at 10 µM (SK-MEL-5) [%] | inhibition of growth at 10 µM (K562) [%] | inhibition of growth at 10 µM (OVCAR-5) [%] | inhibition of growth at 10 µM (SN12C) [%] | inhibition of growth at 10 µM (NCI-H322M) [%] | inhibition of growth at 10 µM (NCI-H460) [%] | inhibition of growth at 10 µM (NCI-H226) [%] | inhibition of growth at 10 µM (M14) [%] | inhibition of growth at 10 µM (U-251) [%] | inhibition of growth at 10 µM (MDA-MB-231) [%] | inhibition of growth at 10 µM (HOP-92) [%] | inhibition of growth at 10 µM (Malme-3M) [%] | inhibition of growth at 10 µM (UACC-62) [%] | further results
1 | CCOC(=O)C1=C(C)NC(SCc2nnc(-c3ccc(C)cc3)o2)=NC1c1ccc(F)cc1 (stereo unspecified) | < 10 | 26.8 | < 10 | < 10 | < 10 | < 10 | < 10 | 14.5 | 14.7 | < 10 | 19.9 | 10.3 | < 10 | 10.1 | < 10 | 15.1 | 14.7 | 37 | < 10 | 17.1 | inhibition of growth at 10 µM (COLO 205): < 10%; inhibition of growth at 10 µM (BT-549): 12.8%; inhibition of growth at 10 µM (T47D): 32.6%; inhibition of growth at 10 µM (EKVX): < 10%; inhibition of growth at 10 µM (SK-OV-3): < 10%; inhibition of growth at 10 µM (SK-MEL-28): < 10%; inhibition of growth at 10 µM (SF-268): < 10%; inhibition of growth at 10 µM (SF-295): 12.1%; inhibition of growth at 10 µM (MCF7): 14%; inhibition of growth at 10 µM (OVCAR-4): < 10%; inhibition of growth at 10 µM (NCI-H23): < 10%; inhibition of growth at 10 µM (HOP-62): < 10%
2 | COc1ccc(-c2nnc(CSC3=NC(c4ccc(F)cc4)C(C(C)=O)=C(C)N3)o2)cc1 (stereo unspecified) | < 10 | 18.7 | < 10 | < 10 | < 10 | < 10 | < 10 | < 10 | < 10 | < 10 | < 10 | < 10 | < 10 | < 10 | 13.4 | 15.3 | 14.4 | 16.5 | 12.3 | 10.8 | inhibition of growth at 10 µM (COLO 205): < 10%; inhibition of growth at 10 µM (BT-549): < 10%; inhibition of growth at 10 µM (T47D): 28.9%; inhibition of growth at 10 µM (EKVX): < 10%; inhibition of growth at 10 µM (SK-OV-3): 18.3%; inhibition of growth at 10 µM (SK-MEL-28): < 10%; inhibition of growth at 10 µM (SF-268): < 10%; inhibition of growth at 10 µM (SF-295): < 10%; inhibition of growth at 10 µM (MCF7): 10.5%; inhibition of growth at 10 µM (OVCAR-4): 12.2%; inhibition of growth at 10 µM (NCI-H23): < 10%; inhibition of growth at 10 µM (HOP-62): 19.4%
3 | CC(=O)C1=C(C)NC(SCc2nnc(-c3ccc(Cl)cc3)o2)=NC1c1ccc(F)cc1 (stereo unspecified) | < 10 | 18.5 | < 10 | < 10 | < 10 | < 10 | < 10 | < 10 | < 10 | < 10 | < 10 | < 10 | < 10 | 11.6 | < 10 | < 10 | 17 | < 10 | < 10 | 22.6 | inhibition of growth at 10 µM (COLO 205): < 10%; inhibition of growth at 10 µM (BT-549): < 10%; inhibition of growth at 10 µM (T47D): 24.1%; inhibition of growth at 10 µM (EKVX): < 10%; inhibition of growth at 10 µM (SK-OV-3): < 10%; inhibition of growth at 10 µM (SK-MEL-28): < 10%; inhibition of growth at 10 µM (SF-268): < 10%; inhibition of growth at 10 µM (SF-295): < 10%; inhibition of growth at 10 µM (MCF7): 10.6%; inhibition of growth at 10 µM (OVCAR-4): < 10%; inhibition of growth at 10 µM (NCI-H23): < 10%; inhibition of growth at 10 µM (HOP-62): < 10%
